Screening data (PubChem BioAssay)
Hits are enriched below; roughly 0.77% of the tested compounds scored in any of these assays.
bIAP act = bovine intestinal alkaline phosphatase activators, primary screen, biochemical, bovine IAP, CDP-star luminescence; alkaline phosphatase, intestinal [Bos taurus]; activation factor at 20 µM; 200,000 compounds, 0.17% hits; purified bovine IAP, 30 min; stronger effect = higher value; fold of DMSO-control signal, blank-subtracted; AID 1016, 2008;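 active means activation factor of 2 or more at 20 µM, a signal rise over negative controls twice the positive control's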
bIAP inhibitor = bovine intestinal alkaline phosphatase inhibitors, primary screen, selectivity assay for TNAP inhibitor project, biochemical, bovine IAP, CDP-star luminescence; alkaline phosphatase, intestinal [Bos taurus]; purified bovine IAP, 30 min; inhibition, % at 20 µM; 190,000 tested, under 10 active;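 active means over 50% inhibition of intestinal alkaline phosphatase at 20 µM in the single-dose screen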
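System: Purified bovine intestinal alkaline phosphatase (IAP) enzyme | Input: IAP diluted 1/65,000,000 in the well | Also added: CDP-star chemiluminescent phosphatase substrate, 30 µM final | Dosing: 20 µM single dose | Times: Enzyme reaction for 30 min at room temperature | Detection: Luminescence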
mIAP activ = activators of mouse IAP, primary screen, biochemical, luminescence, uHTS; intestinal alkaline phosphatase [Mus musculus]; muIAP, CDP-Star luminescence, 30 min; stronger effect = higher value; 1 = vehicle-only enzyme signal, 0 = enzyme-free wells; activation factor at 10 µM; 330,000 compounds, 0.24% hits; AID 2805, 2010;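 active means activation factor of at least 2 at 20 µM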
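System: mouse IAP enzyme. Reagent: CDP-Star chemiluminescent phosphatase substrate. Benchmarks: DMSO wells, no-enzyme wells. Times: 30 min enzyme-substrate-compound incubation at room temperature. Detection: luminescence from enzymatic CDP-Star hydrolysis. Doses: test compounds delivered from DMSO solution.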
mIAP block = inhibitors of mouse IAP, primary screen, biochemical, luminescence, uHTS; intestinal alkaline phosphatase [Mus musculus]; purified mouse IAP, CDP-Star luminescence, 30 min; inhibition, % at 10 µM; 330,000 compounds, 0.2% hits; AID 2806, 2010;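 active means inhibition of at least 40% at 10 µM in the primary screen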;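 further: plate controls were DMSO with enzyme for no effect and no enzyme wells for full effect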
hIAP inh = human IAP inhibitors, primary screen, biochemical, luminescence, uHTS | purified IAP, CDP-Star luminescence, 30 min | inhibition, % at 10 µM | 330,000 compounds, 0.12% hits | AID 2544, 2010;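 active means inhibition reaching a set limit with compound at 10 µM in the primary screen, cut at about 35% in these data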;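 further: plate controls were DMSO wells with enzyme for no effect and no-enzyme buffer wells for full effect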
Target sequence (P09923 whole entry, looked up): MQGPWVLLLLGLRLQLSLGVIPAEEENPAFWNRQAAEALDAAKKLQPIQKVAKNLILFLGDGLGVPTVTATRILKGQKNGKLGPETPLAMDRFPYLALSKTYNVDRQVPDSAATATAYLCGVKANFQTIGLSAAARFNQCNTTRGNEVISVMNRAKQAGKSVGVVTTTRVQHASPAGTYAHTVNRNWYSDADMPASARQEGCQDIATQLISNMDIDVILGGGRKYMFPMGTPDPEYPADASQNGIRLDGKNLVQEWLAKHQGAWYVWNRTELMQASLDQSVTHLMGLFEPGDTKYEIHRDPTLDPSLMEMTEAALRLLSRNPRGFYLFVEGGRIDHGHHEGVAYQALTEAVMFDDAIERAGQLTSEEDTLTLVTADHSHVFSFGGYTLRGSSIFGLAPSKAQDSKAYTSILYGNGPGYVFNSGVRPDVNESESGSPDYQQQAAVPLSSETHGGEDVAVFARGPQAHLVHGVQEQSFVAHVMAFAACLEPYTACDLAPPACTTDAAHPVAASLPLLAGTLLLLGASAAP
hIAP activ = human IAP activators, primary screen, biochemical, luminescence, uHTS | 330,000 compounds, 0.16% hits | Intestinal-type alkaline phosphatase (Homo sapiens), P09923 | activation factor at 10 µM | purified human IAP, CDP-Star luminescence, 30 min; stronger effect = higher value; 1 = vehicle-only enzyme, 0 = enzyme-free background | AID 2524, 2010;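 active means activation factor of the enzyme at least 2-fold when tested at 20 µM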
hIAP act confirm = human IAP activators, confirmation, biochemical, luminescence, single concentration, uHTS hits | shares compounds with hIAP activ | purified IAP, CDP-Star luminescence, 30 min; stronger effect = lower value | activation (%Activity, negative = activation), % at 8.3 µM | AID 434926, 2010 | 880 compounds, 10% hits;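 active means at least twofold enzyme activation in any of six single-dose repeats, which the averaged readout prints as negative percent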
Active calls of the source: *; . = no result shown.

SMILES	bIAP act	bIAP inhibitor	mIAP activ	mIAP block	hIAP inh	hIAP activ	hIAP act confirm
Cc1ccc([C@H]2C(C(=O)O)=CC[C@@H](c3ccc(C)cc3)N2S(=O)(=O)c2ccccc2C)cc1	.	.	0.878	12.2	-4.1	1.04	.
CN(C)c1ccc(N=Nc2ccccc2Br)cc1	.	.	0.815	18.5	42.0*	0.58	-103.6*
O=C(CNC(=S)N(CCCN1CCOCC1)Cc1cccs1)NCc1ccccc1	.	.	1.11	-11.5	-206.7	3.07*	5.5
O=C(C[C@@H]1C/C=C\CC[C@H](Cc2ccc(F)cc2)C(=O)OC[C@@H]2CCCN2C1=O)NCCO	.	.	1.03	-3.2	9.8	0.902	.
Cc1ccc(NC(=S)NCCSc2ccc(Cl)cc2)cc1	1.1	-8.0	2.27*	-126.8	-133.1	2.33*	-8.8
Cc1c(Cl)cccc1NC(=O)c1cc(-c2ccccc2O)n[nH]1	0.9	7.0	1.08	-7.7	-100.9	2.01*	5.1
Nc1oc2ccccc2c(=O)c1C=O	0.9	7.0	0.889	11.1	72.7*	0.273	15.5
CCc1ccc(S(=O)(=O)/N=C2\C=C(NS(=O)(=O)c3ccccc3)C(=O)c3ccccc32)cc1	.	.	0.874	12.6	36.1*	0.639	-21.8
CCOC(=O)c1sc(NC(=O)CN2CC(C)OC(C)C2)nc1C (configuration not stated)	.	.	0.935	6.5	-11.4	1.11	.
Cc1ccc(S(=O)(=O)N(CC(=O)Nc2ccc(C)cc2C)C(=O)N2CCN(C)CC2)cc1	.	.	0.957	4.3	36.3*	0.637	-55.4*
Cc1ccccc1NC(=S)NCCSc1ccc(Cl)cc1	0.4	.	1.97	-96.7	-12.8	1.13	.
CCOCCCNC(=O)CCC(=O)NNc1nc2ccccc2c2nc(C)nn12	1.3	-34.2	1.01	-0.6	-206.8	3.07*	4.3
COc1cc(C(=O)NCC(=O)N/N=C/c2ccc(-c3ccc([N+](=O)[O-])cc3)o2)cc(OC)c1OC	.	.	0.861	13.9	36.1*	0.639	18.7
CCS(=O)(=O)NCc1ccc2[nH]c3c(c2c1)CCCC3	1	-4.8	1.08	-7.6	-2.5	1.02	.
O=[N+]([O-])c1ccc(Cl)c2c1C1C=CCC1C(c1ccccn1)N2 (configuration not stated)	0.8	18.5	0.806	19.4	2.9	0.971	.
CC(C)COc1ccc(C(=O)Nc2ncn[nH]2)cc1	.	.	1.12	-12.5	-9.9	1.1	.
CC(CN1CCC(n2nccc2NC(=O)CCCc2ccccc2)CC1)c1ccccc1 (configuration not stated)	.	.	1.79	-78.9	-103.9	2.04*	-90.9
CCCSc1ccc([C@H]2N[C@@](C)(C(=O)OC)[C@H]3C(=O)N(C)C(=O)[C@@H]23)cc1OC	.	.	0.984	1.6	-2.9	1.03	.
O=C(Cc1cccs1)NCCc1ccc(Cl)cc1	.	.	0.949	5.1	2.4	0.976	.
CC(=O)Nc1cccc(C(=O)NNC(=O)c2n[nH]c(=O)c3ccccc23)c1	.	.	0.871	12.9	-132.9	2.33*	-124.9*
CC(C)C(=O)NC(=S)Nc1ccccc1C(=O)Nc1ccccc1	1	-4.5	0.642	35.8	-164.8	2.65*	-107.6*
Cc1cccc(N(CC(N)=O)C2SC(=O)N(c3ccccc3)C2=O)c1 (configuration not stated)	1	-4.3	0.816	18.4	-2.6	1.03	.
Cc1ccc(S(=O)(=O)N(C)C)cc1NC(=S)NC12CC3CC(CC(C3)C1)C2	0.3	.	.	.	.	.	.
COc1cccc(NC(=O)CN(C)C(=O)c2c(C)nn(-c3ccccc3)c2Cl)c1	.	.	1.09	-9.5	0.6	0.994	.
CC(C)(O)c1cc2ccc(C#Cc3ccsc3)cc2c(=O)o1	.	.	0.981	1.9	21.6	0.784	.
